Experimental data published in ChEMBL document CHEMBL3992522, “Antileishmanial Activity of Pyrazolopyridine Derivatives and Their Potential as an Adjunct Therapy with Miltefosine” (J Med Chem, 2017).
pIC50: −log10 of the molar value. Values after ≈ are worked out from the molar mass of the structure shown. Active and inactive are the calls of the source. No cut-off for these calls is given here.

Legend:
Leishmania donovani [1] = assay: Antileishmanial activity against Leishmania donovani MHOM/IN/80/DD8 promastigote forms harboring luciferase gene at 25 uM after 72 hrs by Steady-Glo reagent based luminescence assay relative to control; format: functional; details: MHOM/IN/80/DD8, 72 h, read-out: GI
In short: (§1)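 Exponential-phase Dd8-Luc promastigotes at 1×10^6/mL in M199 with 10% FBS, 24 °C, given 50 and 25 µM for 72 h. Vehicle 0.1% DMSO. Steady-Glo added 1:1, luminescence (RLU) read. IC50 from four-parameter Hill regression, derived only where inhibition exceeded 90%. Means of at least three independent experiments.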

Leishmania donovani [2] = assay: Antileishmanial activity against Leishmania donovani MHOM/IN/80/DD8 promastigote forms harboring luciferase gene at 50 uM after 72 hrs by Steady-Glo reagent based luminescence assay relative to control; format: functional; details: MHOM/IN/80/DD8, 72 h, read-out: GI; in short: as §1
Leishmania donovani [3] = assay: Antileishmanial activity against Leishmania donovani MHOM/IN/80/DD8 amastigote forms harboring luciferase gene infected in mouse J774 cells at 25 uM after 72 hrs by Steady-Glo reagent based luminescence assay relative to control; format: functional; details: for inhibition of growth at 25 µM: MHOM/IN/80/DD8, J774, 72 h, read-out: GI
In short: (§2)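 Stationary-phase luciferase-expressing Dd8 promastigotes infected into J774 macrophages (4×10^4/mL seeded, 24 h, 37 °C, 5% CO2) at 1:8 macrophage:parasite for 24 h. Non-internalised parasites washed off. Compounds added at 50 and 25 µM in RPMI/10% FBS for 72 h. Lysis with Steady-Glo luciferin reagent plus PBS, luminescence read. Inhibition relative to untreated infected controls.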

Leishmania donovani [4] = assay: Antileishmanial activity against Leishmania donovani MHOM/IN/80/DD8 amastigote forms harboring luciferase gene infected in mouse J774 cells at 50 uM after 72 hrs by Steady-Glo reagent based luminescence assay relative to control; format: functional; details: for inhibition of growth at 50 µM: MHOM/IN/80/DD8, J774, 72 h, read-out: GI; in short: as §2
Leishmania donovani [5] = assay: Antileishmanial activity against Leishmania donovani MHOM/IN/80/DD8 promastigote forms harboring luciferase gene after 72 hrs by Steady-Glo reagent based luminescence assay; format: functional; details: MHOM/IN/80/DD8, 72 h; in short: as §1
Leishmania donovani [6] = assay: Antileishmanial activity against Leishmania donovani MHOM/IN/80/DD8 amastigote forms harboring luciferase gene infected in mouse J774 cells after 72 hrs by Steady-Glo reagent based luminescence assay; format: functional, cell-based; details: MHOM/IN/80/DD8, J774, 72 h
[7] = Cytotoxicity against mouse J774 cells assessed as reduction in cell viability after 72 hrs by MTT assay; format: cell-based
In short: (§3)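 Vero and J774 cells seeded at 1×10^5 per well for 24 h, then exposed 72 h to seven two-fold dilutions from 500 to 7.81 μM. MTT solution (5 mg/mL stock) added for 2 h at 37 °C, formazan dissolved in DMSO and read at 540 nm. CC50 derived by the Huber and Koella method.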

[8] = Cytotoxicity against African green monkey Vero cells assessed as reduction in cell viability after 72 hrs by MTT assay; format: cell-based; details: chlorocebus sabaeus; in short: as §3
[9] = Selectivity index, ratio of CC50 for mouse J774 cells to IC50 for Leishmania donovani MHOM/IN/80/DD8 amastigote forms infected in mouse J774 cells; format: toxicity, cell-based; details: read-out: Ratio CC50/IC50
In short: (§4)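 CC50: Vero or J774 cells (1×10^5/well) exposed 72 h to seven two-fold dilutions, 500–7.81 μM; MTT 2 h at 37 °C, formazan in DMSO read at 540 nm. IC50: luciferase-expressing Dd8 amastigotes in J774 macrophages (1:8), 72 h, luminescence, four-parameter Hill fit. SI = CC50/IC50, IC50 mean of three experiments.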

[10] = Selectivity index, ratio of CC50 for African green monkey Vero cells to IC50 for Leishmania donovani MHOM/IN/80/DD8 amastigote forms infected in mouse J774 cells; format: toxicity, cell-based; details: read-out: Ratio CC50/IC50; in short: as §4
Leishmania donovani [11] = assay: Antileishmanial activity against Leishmania donovani MHOM/IN/80/DD8 promastigote forms harboring luciferase gene after 72 hrs by Steady-Glo reagent based two fold dilution assay; format: functional; details: MHOM/IN/80/DD8, 72 h
In short: (§5)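 Promastigotes or J774-resident amastigotes treated 72 h with six two-fold dilutions from 200 µM down to 6.25 µM. Luciferase RLU fitted by four-parameter Hill non-linear regression to derive the […] inhibitory concentration (MIC).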

Leishmania donovani [12] = assay: Antileishmanial activity against Leishmania donovani MHOM/IN/80/DD8 amastigote forms harboring luciferase gene infected in mouse J774 cells after 72 hrs by Steady-Glo reagent based two fold dilution assay; format: functional; details: MHOM/IN/80/DD8, 72 h; in short: as §5
[13] = Cytotoxicity against mouse J774 cells assessed as cell viability […] after 72 hrs by MTT assay relative to control; format: cell-based; details: read-out: Activity; in short: as §3
[14] = Cytotoxicity against African green monkey Vero cells assessed as cell viability up to 200 uM after 72 hrs by MTT assay relative to control; format: cell-based; details: chlorocebus sabaeus, read-out: Activity
Leishmania donovani [15] = assay: Antileishmanial activity against Leishmania donovani MHOM/IN/80/DD8 promastigote forms harboring luciferase gene at 9.59 uM up to 72 hrs by MTT assay relative to control; format: functional; details: MHOM/IN/80/DD8, 72 h
Leishmania donovani [16] = assay: Antileishmanial activity against Leishmania donovani MHOM/IN/80/DD8 amastigote forms harboring luciferase gene infected in mouse J774 cells at 7.36 uM up to 72 hrs by Giemsa staining based assay relative to control; format: functional; details: MHOM/IN/80/DD8, J774, 72 h
In short: (§6)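 J774 macrophages in chamber slides infected with Dd8 promastigotes (1:10 cell:parasite in methods; 1:8 in legend) for 24 h, then treated 48 and 72 h. Cells methanol-fixed, stained with 20% Giemsa. Amastigotes per 100 macrophages counted against untreated infected controls.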

Leishmania donovani [17] = assay: Antileishmanial activity against Leishmania donovani MHOM/IN/80/DD8 amastigote forms harboring luciferase gene infected in mouse J774 cells at 50 uM up to 72 hrs by Giemsa staining based assay relative to control; format: functional; details: MHOM/IN/80/DD8, J774, 72 h; in short: as §6
Leishmania donovani [18] = assay: Antileishmanial activity against Leishmania donovani MHOM/IN/80/DD8 promastigote forms harboring luciferase gene at 6.25 to 12.5 uM up to 4 days by Steady-Glo reagent based luminescence assay; format: functional
In short: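 Log-phase luciferase promastigotes at 1.0×10^6 at 24 °C, pH 7.4, given two-fold dilutions from 200 to 6.25 µM. RLU in lysed cultures measured daily for up to 4 days to plot growth curves. Three independent experiments.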

Leishmania donovani [19] = assay: Antileishmanial activity against Leishmania donovani MHOM/IN/80/DD8 amastigote forms harboring luciferase gene infected in mouse J774 cells at 6.25 to 12.5 uM up to 4 days by Steady-Glo reagent based luminescence assay; format: functional, cell-based
In short: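 Infected J774 macrophages held at 37 °C with two-fold dilutions from 200 to 6.25 µM. Intracellular amastigote growth followed by luciferase activity in lysed macrophages, expressed as RLU, over time. Three independent experiments.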

Leishmania donovani [20] = assay: Antileishmanial activity against Leishmania donovani MHOM/IN/80/DD8 promastigote forms harboring luciferase gene at 50 uM up to 72 hrs by MTT assay relative to control; format: functional; details: MHOM/IN/80/DD8, 72 h
[21] = Stability in pH 1.2 simulated gastric fluid at 5 ug/ml after 120 mins by HPLC method
In short: (§7)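 Incubated in simulated gastric fluid (pH 1.2) or simulated intestinal fluid (pH 6.5); percentage remaining intact determined after 120 min.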

[22] = Stability in pH 6.5 simulated intestinal fluid at 5 ug/ml after 120 mins by HPLC method; in short: as §7
[23] = Metabolic stability in mouse liver S9 fractions at 1 mM after 60 mins in presence of NADPH by HPLC method; format: ADME; details: read-out: Stability
[24] = Half life in mouse liver S9 fractions at 1 mM in presence of NADPH by HPLC method; format: ADME, tissue-based
Liver = assay: Intrinsic clearance in mouse liver S9 fractions assessed per mg protein at 1 mM in presence of NADPH by HPLC method; format: ADME; details: s9, 1000 µM
[25] = Metabolic stability in mouse liver S9 fractions assessed as rate constant for metabolism at 1 mM after 60 mins in presence of NADPH by HPLC method; format: ADME, tissue-based
Leishmania donovani [26] = assay: Antileishmanial activity against Leishmania donovani amastigote forms infected in Balb/c mouse assessed as inhibition of parasitic burden in liver up to 100 mg/kg, ip administered for 5 consecutive days measured on day 7 post last treatment by Giemsa staining based assay relative to control; format: functional
Leishmania donovani [27] = assay: Antileishmanial activity against Leishmania donovani amastigote forms infected in Balb/c mouse assessed as inhibition of parasitic burden in spleen up to 100 mg/kg, ip administered for 5 consecutive days measured on day 7 post last treatment by Giemsa staining based assay relative to control; format: functional
Leishmania donovani [28] = assay: Antileishmanial activity against Leishmania donovani amastigote forms infected in Balb/c mouse assessed as inhibition of parasitic burden in spleen at 200 mg/kg, ip administered for 5 consecutive days measured on day 7 post last treatment by Giemsa staining based assay relative to control; format: functional
Leishmania donovani [29] = assay: Antileishmanial activity against Leishmania donovani amastigote forms infected in Balb/c mouse assessed as inhibition of parasitic burden in liver at 200 mg/kg, ip administered for 5 consecutive days measured on day 7 post last treatment by Giemsa staining based assay relative to control; format: functional

COc1ccc(OC)c(C2C3=C(CC(C)(C)CC3=O)Nc3c2c(-c2c[nH]c4ccccc24)nn3-c2ccc(Cl)c(Cl)c2)c1 (stereo unspecified)
inhibition of growth at 25 µM (Leishmania donovani [1]): 85.9% | inhibition of growth at 50 µM (Leishmania donovani [2]): 90.6% | inhibition of growth at 25 µM (Leishmania donovani [3]): 91.5% | inhibition of growth at 50 µM (Leishmania donovani [4]): 95.8% | pIC50 (Leishmania donovani [5]): 5.02 | pIC50 (Leishmania donovani [6]): 5.13 | CC50 at 72 h [7]: 482 µM | CC50 at 72 h [8]: 498 µM | selectivity ratio [9]: 65.5 | selectivity ratio [10]: 67.6 | MIC (Leishmania donovani [11]): 50 µM (≈ 30.7 µg/mL) | MIC (Leishmania donovani [12]): 50 µM (≈ 30.7 µg/mL) | viability at 72 h [13]: > 95% | viability at 72 h [14]: > 95% | inhibition at 9.59 µM (Leishmania donovani [15]): > 95% | inhibition at 7.36 µM (Leishmania donovani [16]): > 93% | inhibition at 50 µM (Leishmania donovani [17]): > 93% | Activity (Leishmania donovani [18]): Active | Activity (Leishmania donovani [19]): Active | inhibition at 50 µM (Leishmania donovani [20]): > 95% | Stability [21]: 75% | Stability [22]: 58% | remaining at 1 h, 1000 µM [23]: 31% | half-life at 1000 µM [24]: 40 min | CLH (Liver): 34.65 µL/min | k el at 1 h, 1000 µM [25]: 0.000283 s⁻¹ | inhibition (INH) (Leishmania donovani [26]): >50% | inhibition (INH) (Leishmania donovani [27]): >50% | Imax (Leishmania donovani [28]): 68% | Imax (Leishmania donovani [29]): 62%

COc1cc(C2C3=C(CC(C)(C)CC3=O)Nc3c2c(-c2c[nH]c4ccccc24)nn3-c2ccc(Cl)cc2)cc(OC)c1OC (stereo unspecified)
inhibition of growth at 25 µM (Leishmania donovani [1]): 79.3% | inhibition of growth at 50 µM (Leishmania donovani [2]): 86.7% | inhibition of growth at 25 µM (Leishmania donovani [3]): 23.6% | inhibition of growth at 50 µM (Leishmania donovani [4]): 28.2%

COc1ccc(OC)c(-c2c3c(nc4c2c(-c2c[nH]c5ccccc25)nn4-c2ccc(Cl)cc2)CC(C)(C)CC3=O)c1
inhibition of growth at 25 µM (Leishmania donovani [1]): 50.7% | inhibition of growth at 50 µM (Leishmania donovani [2]): 69.6% | growth inhibition (GI) (Leishmania donovani [3]): inactive | growth inhibition (GI) (Leishmania donovani [4]): inactive

COc1ccc(C2C3=C(CC(C)(C)CC3=O)Nc3c2c(-c2c[nH]c4ccccc24)nn3-c2ccc(Cl)c(Cl)c2)cc1OC (stereo unspecified)
inhibition of growth at 25 µM (Leishmania donovani [1]): 52.3% | inhibition of growth at 50 µM (Leishmania donovani [2]): 59.5% | growth inhibition (GI) (Leishmania donovani [3]): inactive | growth inhibition (GI) (Leishmania donovani [4]): inactive

O=C1C2=C(Nc3c(c(-c4c[nH]c5ccccc45)nn3-c3ccc(F)cc3)C2c2ccc(Cl)cc2)c2ccccc21 (stereo unspecified)
inhibition of growth at 25 µM (Leishmania donovani [1]): 54.2% | inhibition of growth at 50 µM (Leishmania donovani [2]): 68.3% | growth inhibition (GI) (Leishmania donovani [3]): inactive | growth inhibition (GI) (Leishmania donovani [4]): inactive
